Bioassay records from PubChem.
Apaf1 inhib: blocks human Apaf-1 apoptosome activity; O14727; reconstituted apoptosome caspase-3 activity, DEVD-Rh110 fluorescence; inhibition, % at 20 µM; 0.71% of 330,000 active; AID 489030; active means inhibition of at least 40% at 20 µM;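 further: plate controls were DMSO wells for no effect and DEVD-CHO caspase inhibitor wells for full effect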
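Material: reconstituted apoptosome with Apaf-1, cytochrome c, caspase-9, procaspase-3, dATP. Technique: Rh110 fluorescence intensity. Buffer or medium: pH 7.5 Hepes buffer with CHAPS, BSA, DTT. Times: 30 min plus 50 min, RT.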
MEKK2wt PB1 HTS: raises or lowers MEK5 binding to wildtype human MEKK2 PB1 domain; AID 1531; bead flow cytometry, Alexa488-MEK5 binding to MEKK2 WT; actives lie on both sides; 1.1% of 290,000 active; binding response (% of control), % at 10 µM; in the data active means binding response below about 67% or above about 130%
MEKK3 PB1 HTS: modulators (inhibitors or enhancers) of MEK5 binding to human MEKK3 PB1 domain; Q99759; binding response (% of control), % at 10 µM; 1.4% of 290,000 active; bead-based flow cytometry, Alexa488-MEK5 binding to MEKK3; actives lie on both sides; 0 = blocked by unlabeled MEK5, 100 = vehicle; AID 1529;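 active means binding response more than 3 SD above or below the average of its plate-row segment, actives on both sides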;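 further: Alexa488 bead fluorescence after subtracting the streptavidin-only scavenger bead signal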
Target sequence (Q99759 whole entry, looked up, the tested form may be a part): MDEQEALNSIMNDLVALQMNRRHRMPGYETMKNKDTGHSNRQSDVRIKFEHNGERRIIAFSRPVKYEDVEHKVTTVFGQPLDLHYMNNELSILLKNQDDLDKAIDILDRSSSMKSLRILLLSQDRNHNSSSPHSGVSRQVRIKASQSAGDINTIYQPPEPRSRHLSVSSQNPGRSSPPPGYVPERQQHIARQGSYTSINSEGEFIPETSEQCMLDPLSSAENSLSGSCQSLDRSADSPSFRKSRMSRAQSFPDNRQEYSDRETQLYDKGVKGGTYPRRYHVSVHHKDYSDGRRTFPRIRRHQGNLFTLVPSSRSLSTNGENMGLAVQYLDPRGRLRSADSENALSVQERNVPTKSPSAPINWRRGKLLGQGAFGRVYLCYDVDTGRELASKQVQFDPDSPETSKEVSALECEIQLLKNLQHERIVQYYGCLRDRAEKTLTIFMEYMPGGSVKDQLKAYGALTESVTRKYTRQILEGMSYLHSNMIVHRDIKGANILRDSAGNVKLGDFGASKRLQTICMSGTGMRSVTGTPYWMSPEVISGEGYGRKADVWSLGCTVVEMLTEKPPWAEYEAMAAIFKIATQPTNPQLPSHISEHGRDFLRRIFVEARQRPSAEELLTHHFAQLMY
MEKK2 mut-MEK5: signal of MEK5 binding to mutant human MEKK2 PB1 domain. bead flow cytometry, Alexa488-MEK5 binding to MEKK2 mutant. percent response, % at 10 µM. 0.35% of 290,000 active; in the data active means percent response above about 24%, passing the limit was not always enough
UBC13 inh: human UBC13 polyubiquitination inhibition; P61088; UBC13 polyubiquitin chain formation, TR-FRET; inhibition, % at 20 µM; 0.47% of 330,000 active; in the data active means inhibition above about 45%, passing the limit was not always enough
Casp3 UBC13 ctr: caspase-3 inhibition (UBC13 counter-screen) | shares compounds with UBC13 inh | Recombinant caspase-3, Caspase-Glo 3/7 luminescence, 60 min | inhibition, % at 20 µM | 4% of 1,400 active | AID 488856;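 active means mean inhibition across replicates above about 26%, limit read from the data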;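 further: plate controls were DMSO with caspase-3 for no effect and DMSO wells lacking enzyme for full effect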
UBC13 conf: confirmation of human UBC13 polyubiquitin inhibitors. AID 488859. 68% of 1,400 active. inhibition, % at 10 µM. UBC13 polyubiquitination, TR-FRET, biochemical. shares compounds with UBC13 inh; in the data active means inhibition above about 45%
Starred values were filed as active, the others as inactive; . = no result shown. Rows were chosen to be rich in hits. Some 2.9% of all compounds tested hit in one or more screens of this group.

SMILES	Apaf1 inhib	MEKK2wt PB1 HTS	MEKK3 PB1 HTS	MEKK2 mut-MEK5	UBC13 inh	Casp3 UBC13 ctr	UBC13 conf
CC(C)CCNC(=O)NC(=O)CSc1nnc2ccccn12	-4	114	110	8	-1	.	.
CCOC(=O)N1CCN(C(=O)C(=O)Nc2sc3c(c2C(N)=O)CC(C)(C)OC3)CC1	-5	110	105	3	63*	-2	90*
Cc1ccc(S(=O)(=O)NNC(=O)C(=O)NNc2ccccn2)cc1	-6	103	101	6	69*	-1	81*
COCCCNC(=O)c1c(N)n(-c2ccc(S(N)(=O)=O)cc2)c2nc3ccccc3nc12	19	.	.	.	7	.	.
O=C(NCC1CCCCC1)C1(CC2CC(c3ccc(Cl)cc3)=NO2)CCNCC1 (centres undefined)	14	127	104	-2	46*	3	47*
COc1ccc(-c2nnc(SCC(=O)Nc3cc(F)ccc3C)o2)cc1	2	93	95	-3	47*	-1	35
CCCC[C@H](CN[C@@H](CNC)[C@H](C)CC)NCCC12CCC(CC1)C2	7	129	101	-1	48*	-3	30
C#CCOCCOCCOCCNc1nc(N2CCN(C(=O)[C@H](CCC(=O)O)n3cc([C@@H](N)CCCCN)nn3)CC2)nc(N2CCN(C(=O)[C@H](CCCCN)n3cc([C@@H](N)CC(N)=O)nn3)CC2)n1	24	.	.	.	42	.	.
CCOc1ccc(NC(=O)c2ccc(N3CC4CC(C3)c3cccc(=O)n3C4)c(NC(=O)c3cccnc3)c2)cc1 (centres undefined)	-8	101	98	-1	-2	.	.
N/C(=N\OC(=O)Cc1ccccc1)c1ccc([N+](=O)[O-])cc1	21	98	100	1	-8	.	.
COc1ccc(N(C(=O)c2snc(C(N)=O)c2N)C(C(=O)NC2CCCC2)c2cccs2)cc1OC (centres undefined)	1	92	99	-3	64*	1	35
CN(CC(=O)NCCc1ccccc1)Cc1ccco1	-1	93	97	-4	5	.	.
CN(C)S(=O)(=O)c1cccc(NC(=O)CCNC(=O)c2ccccc2Cl)c1	12	95	98	10	6	.	.
COc1ccc(CNC(=O)C2CCN(S(=O)(=O)c3ccc4c(c3)C(C)(C)C(=O)N4C)CC2)cc1	7	108	101	5	5	.	.
Cc1ccc(C(C(=O)NCC2CCCO2)N(C(=O)c2snc(C(N)=O)c2N)c2ccc(C)c(C)c2)o1 (centres undefined)	15	103	103	2	65*	0	70*
COC(=O)c1ccc(S(=O)(=O)c2ccc(Cl)cc2)c(N)c1	7	102	101	4	21	.	.
CCOC(=O)C1=C(CC)Nc2ccccc2N=C1NC(=O)c1cc(S(=O)(=O)N2CCOCC2)ccc1C	0	.	.	.	-7	.	.
CCS(=O)(=O)N1CCN(S(=O)(=O)c2ccc3ccccc3c2)CC1	-5	107	107	3	-6	.	.
CCOC(=O)C1CCN(C(=O)c2cc(COc3ccc(OC)c4ccccc34)on2)CC1	28	101	99	-2	-15	.	.
COc1ccc(-n2cc(C(=O)O)c(=O)cc2C)cc1	-1	86	97	-11	2	.	.
Cc1cccc(N2C(=O)C(Oc3ccc(Cl)cc3Cl)C2C=O)c1C (centres undefined)	.	103	107	-2	.	.	.
CCCCC(=O)Nc1ccc2c3c(cccc13)C(=O)N2CC	-7	103	100	0	60*	2	66*
Cc1cc(C)cc(N(C(=O)c2snc(C(N)=O)c2N)C(C(=O)NCC2CCCO2)c2cccs2)c1 (centres undefined)	20	99	102	1	66*	2	71*
